Measured values gathered from unrelated publications.
Each line is one published result; the experiments were not run side by side.
Target: Homeodomain-interacting protein kinase 1 (HIPK1, Homo sapiens, UniProt Q86Z02)

COc1cc(Nc2nccc(-c3cnn4nc(OC)ccc34)n2)cc(C(F)(F)F)c1  remaining binding (binding; competition with immobilised ligand; 1 µM): 31%
CS(=O)(=O)NCC[C@H](NC(=O)c1cncc2c1cnn2-c1ccc(F)cc1)c1ccnc(S(C)(=O)=O)c1  remaining binding (cell-free assay; competition with immobilised ligand; 1 µM): 100%
COc1ccnn2ncc(-c3ccnc(N(C)C)n3)c12  remaining binding (binding; 1 µM): 55%
O=C(NCCCN1CCOCC1)c1ccc(Nc2nccc(-c3cc4ccccc4s3)n2)cc1  remaining binding (binding; competition with immobilised ligand; 1 µM): 36%
O=C(Nc1c[nH]nc1C(=O)NC1CCNCC1)c1cc(F)cc(F)c1  remaining binding (binding; competition with immobilised ligand; 1 µM): 33%
N[C@H]1CCN(c2nccc(-c3cnn4ncccc34)n2)C1  remaining binding (binding; 1 µM): 54%
O=C(c1ccc(Nc2nccc(-c3cc4ccccc4s3)n2)cc1)N1CCC(N2CCCC2)CC1  remaining binding (binding; competition with immobilised ligand; 1 µM): 13%
CN(CCCC(F)(F)F)c1nccc(-c2cnn3ncccc23)n1  remaining binding (binding; 1 µM): 70%
FC(F)(F)c1ccc2c(c1)nc(-c1cccnc1)n2C1CC1  remaining binding (cell-free assay; competition with immobilised ligand; 1 µM): 100%
CNC(=O)[C@@H]1CC[C@@H](n2c(-c3ccc4cnccc4c3)nc3ccc(C(=O)NCc4cccc(C(N)=O)c4)cc32)C1  remaining binding (binding; competition with immobilised ligand; 1 µM): 85%
C=CC(=O)N1CCC(C(=O)NCC(=O)N2CCN(c3nc(-c4cnc(N)nc4C(F)F)nc(N4CCOCC4)n3)CC2)CC1  remaining binding (binding; competition with immobilised ligand; 1 µM): 97%
O=C(O)c1cc(-c2ccc(C3CCNCC3)cc2)c2ccc(-c3ccc(C(F)(F)F)cc3)cc2c1  remaining binding (cell-free assay; competition with immobilised ligand; 1 µM): 97%
COc1cnc(Nc2cccc(S(N)(=O)=O)c2)nc1N1CCN(c2ccccc2)CC1  remaining binding (binding; competition with immobilised ligand; 1 µM): 98%
COc1ccc2c(c1)O[C@@H](c1ccc(OC)c(OC)c1)C[C@H]2NC(=O)C1(c2ccc3c(c2)OC(F)(F)O3)CC1  remaining binding (cell-free assay; competition with immobilised ligand; 1 µM): 86%
CCN1CCN(Cc2ccc(C(=O)Nc3ccc(C)c(Oc4ccc5c(c4)CC(=O)N5)c3)cc2C(F)(F)F)CC1  remaining binding (binding; competition with immobilised ligand; 1 µM): 83%
c1cnn2ncc(-c3ccnc(N4CCC45COC5)n3)c2c1  remaining binding (binding; 1 µM): 29%
C[C@H](NC(=O)c1cnc2n1[C@](C)(Cc1ccc(C#N)cc1)C(=O)N2c1cc(Cl)c(F)c(Cl)c1)C(=O)NC1(c2ccccn2)CC1  remaining binding (cell-free assay; competition with immobilised ligand; 1 µM): 97%
O=C(NCCCN1CCOCC1)c1ccc(Nc2ncc(Cl)c(-c3ccc(Cl)s3)n2)cc1  remaining binding (binding; competition with immobilised ligand; 1 µM): 8.7%
C[C@@H]1CCN(c2nccc(-c3cnn4ncccc34)n2)C1  remaining binding (binding; 1 µM): 52%
C[C@@H](c1ccc(-n2cnc3c(N)ncnc32)cc1)N1CCc2nn(C)c(Cc3ccccc3)c2C1=O  remaining binding (binding; competition with immobilised ligand; 0.1 µM): 91%
O=C(NS(=O)(=O)c1ccc(NCC2CCOCC2)c([N+](=O)[O-])c1)c1ccc(N2CCN(Cc3ccc(C(F)(F)F)cc3-c3ccc(Cl)cc3)CC2)cc1Oc1cnc2[nH]ccc2c1  remaining binding (cell-free assay; competition with immobilised ligand; 1 µM): 84%
